Reference: ChEMBL document CHEMBL4118271, “Synthesis and antitumor activity of novel 6,7,8-trimethoxy N-aryl-substituted-4-aminoquinazoline derivatives” (Bioorg Med Chem Lett, 2018)
The source made the active and inactive calls. The rule behind the calls is not given here.

What was measured:
[1] = tested on: SGC-7901; experiment: Anticancer activity against human SGC7901 cells after 72 hrs by MTT assay; assay type: functional, cell-based; conditions: SGC-7901, 72 h
[2] = tested on: SGC-7901; experiment: Induction of morphological changes in human SGC7901 cells assessed as induction of cell break at 1 and 10 uM after 24 to 72 hrs by inverted microscopic analysis; assay type: functional, cell-based
Outline: (§1)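 SGC7901 cells were seeded and allowed 24 h to settle, then exposed to 0.1% (v/v) DMSO vehicle, to test agent at 1 or 10 μM, or to epirubicin at 1 or 10 μM. Exposure lasted 24, 48 and 72 h. Morphology (shrinkage, size, apoptotic bodies, breakdown) was then observed microscopically.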

[3] = tested on: SGC-7901; experiment: Anticancer activity against human SGC7901 cells at 1 to 10 uM after 72 hrs by MTT assay; assay type: functional, cell-based
Outline: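 Growth inhibition of SGC7901 gastric cancer cells tested at single concentrations of 10 and 1 μM for 72 h, read out by MTT assay. Epirubicin served as the positive control at the same concentrations.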

[4] = tested on: SGC-7901; experiment: Induction of morphological changes in human SGC7901 cells at 1 uM after 24 hrs by inverted microscopic analysis; assay type: functional, cell-based; outline: as §1
[5] = tested on: SGC-7901; experiment: Induction of morphological changes in human SGC7901 cells assessed as induction of cell shrinking at 10 uM after 48 to 72 hrs by inverted microscopic analysis; assay type: functional, cell-based; outline: as §1
[6] = tested on: SGC-7901; experiment: Antiproliferative activity against human SGC7901 cells assessed as formation of apoptotic bodies at 10 uM after 48 to 72 hrs by inverted microscopic analysis; assay type: functional, cell-based; outline: as §1
[7] = biological target: Mitogen-activated protein kinase; ERK1/ERK2 (Homo sapiens) (UniProt P27361+P28482); experiment: Inhibition of EGF-induced ERK1/2 phosphorylation in human SGC7901 cells incubated for 30 mins post 10 min EGF stimulation by Western blot analysis; assay type: cell-based
Outline: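 SGC7901 cells were grown in RPMI 1640 with 10% serum to 80% confluency and stimulated with 40 ng/ml EGF for 10 min. They were then treated for 30 min with 0.1% (v/v) DMSO or test agent at 1, 10, 20 or 40 μM. Lysates were run on SDS-PAGE and blotted for phospho-ERK1/2, with actin as loading control, ECL detection and densitometry. Three independent experiments were run.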

[8] = tested on: SGC-7901; experiment: Induction of morphological changes in human SGC7901 cells assessed as reduction in cell size at 10 uM after 48 to 72 hrs by inverted microscopic analysis; assay type: functional, cell-based; outline: as §1

Chain of Mitogen-activated protein kinase; ERK1/ERK2 (Homo sapiens) (P27361 whole entry, looked up): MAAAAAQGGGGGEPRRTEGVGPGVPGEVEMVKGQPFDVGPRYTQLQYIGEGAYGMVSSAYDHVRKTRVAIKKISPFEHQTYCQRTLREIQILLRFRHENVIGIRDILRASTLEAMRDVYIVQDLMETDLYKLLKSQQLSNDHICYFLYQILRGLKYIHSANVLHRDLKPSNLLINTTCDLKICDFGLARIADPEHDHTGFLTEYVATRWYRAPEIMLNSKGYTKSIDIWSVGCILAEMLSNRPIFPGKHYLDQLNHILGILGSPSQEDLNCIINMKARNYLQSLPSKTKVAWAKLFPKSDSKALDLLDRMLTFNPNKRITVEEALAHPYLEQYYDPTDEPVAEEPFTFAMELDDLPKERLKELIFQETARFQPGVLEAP
Chain of Mitogen-activated protein kinase; ERK1/ERK2 (Homo sapiens) (P28482 whole entry, looked up): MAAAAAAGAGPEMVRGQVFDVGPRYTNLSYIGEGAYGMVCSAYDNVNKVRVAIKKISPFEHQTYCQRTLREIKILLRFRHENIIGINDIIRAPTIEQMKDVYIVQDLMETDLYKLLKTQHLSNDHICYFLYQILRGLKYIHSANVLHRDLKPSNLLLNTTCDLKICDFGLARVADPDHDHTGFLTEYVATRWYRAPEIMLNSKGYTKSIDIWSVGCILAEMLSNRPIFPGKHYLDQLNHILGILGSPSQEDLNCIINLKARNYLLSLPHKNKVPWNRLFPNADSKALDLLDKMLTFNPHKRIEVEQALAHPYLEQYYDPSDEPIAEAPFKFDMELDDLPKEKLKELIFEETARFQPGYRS

Compound	IC50 [1] [µM]	also measured
COc1cc2c(Nc3ccc(Br)c(F)c3)ncnc2c(OC)c1OC	> 30	–
COc1cc2c(Nc3cccc(Cl)c3F)ncnc2c(OC)c1OC	> 30	–
COc1cc2c(Nc3cc(C(F)(F)F)ccc3F)ncnc2c(OC)c1OC	10.3	–
COc1cccc2c1C(=O)c1c(O)c3c(c(O)c1C2=O)C[C@@](O)(C(=O)CO)C[C@@H]3O[C@H]1C[C@H](N)[C@@H](O)[C@H](C)O1 [EPIRUBICIN]	5.16	Activity [2]: Active
COc1cc2c(Nc3cccc(I)c3)ncnc2c(OC)c1OC	8.64	–
COc1cc2c(Nc3ccc(F)c(Cl)c3F)ncnc2c(OC)c1OC	> 30	–
COc1cc2c(Nc3cccc(C(F)(F)F)c3)ncnc2c(OC)c1OC	> 30	–
COc1cc2c(Nc3cccc(F)c3F)ncnc2c(OC)c1OC	> 30	–
COc1cc2c(Nc3ccc(C(F)(F)F)cc3)ncnc2c(OC)c1OC	> 30	–

The next lines start with results.

IC50 [1] [µM]	Compound	also measured
5.42	COc1cc2c(Nc3ccc(F)c(Cl)c3)ncnc2c(OC)c1OC	–
15	COc1cc2c(Nc3ccc(Br)c(Cl)c3F)ncnc2c(OC)c1OC	–
5.82	C#Cc1cccc(Nc2ncnc3c(OC)c(OC)c(OC)cc23)c1	–
0.434	COc1cc2c(Nc3ccc(B(O)O)cc3)ncnc2c(OC)c1OC	Activity [3]: Active; Activity [4]: inactive; Activity [5]: Active; Activity [6]: Active; inhibition [7]: Dose-dependent effect; Activity [8]: Active
> 30	COc1cc2c(Nc3cccc(Br)c3F)ncnc2c(OC)c1OC	–
18.4	COc1cc2c(Nc3cc(Br)ccc3F)ncnc2c(OC)c1OC	–
